According to ChEMBL document CHEMBL1141669, “Nitrile analogs of meperidine as high affinity and selective sigma-1 receptor ligands” (Eur J Med Chem, 2008):

How the values were obtained:
[1] = target: Sigma non-opioid intracellular receptor 1 (Rattus norvegicus, UniProt Q9R0C9); assay: Displacement of [3H](+)-pentazocine from sigma 1 opioid receptor in rat brain cerebellum; assay type: tissue-based
Procedure, shortened: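 σ1 radioligand binding with 5 nM [3H](+)-pentazocine in 50 mM Tris–HCl, pH 8.0. Nonspecific binding defined with 10 µM haloperidol. Test ligand at twelve concentrations, 120 min at 25 °C.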

[2] = Displacement of [3H]ditolylguanidine from sigma 2 opioid receptor in rat brain cerebellum; assay type: tissue-based
Procedure, shortened: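 σ2 sites labeled with 3 nM [3H]di-o-tolylguanidine, with 300 nM (+)-pentazocine present to mask σ1, in 50 mM Tris–HCl, pH 8.0. Nonspecific binding taken with 10 µM haloperidol. Twelve test-ligand concentrations, incubated 120 min at 25 °C.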

Rattus norvegicus = species: Rattus norvegicus; assay: Selectivity ratio of Ki for rat sigma 2 opioid receptor to Ki for rat sigma 1 opioid receptor
Mu-type opioid receptor = Mu-type opioid receptor (Homo sapiens, UniProt P35372); assay: Binding affinity to mu opioid receptor
Mu-type opioid receptor, sequence (P35372 whole entry): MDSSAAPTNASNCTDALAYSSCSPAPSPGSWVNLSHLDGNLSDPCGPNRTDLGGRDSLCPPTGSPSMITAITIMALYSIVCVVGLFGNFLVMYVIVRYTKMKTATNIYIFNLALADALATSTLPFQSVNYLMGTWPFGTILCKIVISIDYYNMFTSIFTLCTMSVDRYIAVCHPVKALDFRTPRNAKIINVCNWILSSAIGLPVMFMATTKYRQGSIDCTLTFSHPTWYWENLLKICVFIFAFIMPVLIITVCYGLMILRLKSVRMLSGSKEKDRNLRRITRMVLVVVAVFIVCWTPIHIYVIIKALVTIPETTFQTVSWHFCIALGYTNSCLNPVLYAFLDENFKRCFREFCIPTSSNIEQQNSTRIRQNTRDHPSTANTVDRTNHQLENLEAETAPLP

[3] = target: Kappa-type opioid receptor (Homo sapiens, UniProt P41145); assay: Binding affinity to kappa opioid receptor
Kappa-type opioid receptor, sequence (P41145 whole entry): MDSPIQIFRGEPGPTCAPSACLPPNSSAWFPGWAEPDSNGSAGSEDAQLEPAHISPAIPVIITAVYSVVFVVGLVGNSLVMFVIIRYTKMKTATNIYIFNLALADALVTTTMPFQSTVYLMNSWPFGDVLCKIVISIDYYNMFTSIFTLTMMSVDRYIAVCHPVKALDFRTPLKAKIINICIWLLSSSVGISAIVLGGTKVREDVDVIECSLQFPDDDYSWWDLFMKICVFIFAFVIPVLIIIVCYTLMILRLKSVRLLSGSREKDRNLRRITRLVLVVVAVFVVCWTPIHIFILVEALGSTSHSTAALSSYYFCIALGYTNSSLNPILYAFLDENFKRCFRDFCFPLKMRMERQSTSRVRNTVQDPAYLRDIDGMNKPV

[4] = target: Delta-type opioid receptor (Homo sapiens, UniProt P41143); assay: Binding affinity to delta opioid receptor
Delta-type opioid receptor, sequence (P41143 whole entry): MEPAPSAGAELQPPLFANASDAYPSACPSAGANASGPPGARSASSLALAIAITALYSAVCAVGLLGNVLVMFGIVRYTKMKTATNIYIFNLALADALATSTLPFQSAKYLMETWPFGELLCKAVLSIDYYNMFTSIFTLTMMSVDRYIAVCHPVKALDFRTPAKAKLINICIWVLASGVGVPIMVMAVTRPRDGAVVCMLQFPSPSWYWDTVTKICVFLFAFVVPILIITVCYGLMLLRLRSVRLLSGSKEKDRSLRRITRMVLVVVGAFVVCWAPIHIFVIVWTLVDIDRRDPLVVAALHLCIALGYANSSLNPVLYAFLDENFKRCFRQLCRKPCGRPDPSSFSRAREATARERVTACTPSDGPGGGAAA

Sigma non-opioid intracellular receptor 1, sequence (Q9R0C9 whole entry): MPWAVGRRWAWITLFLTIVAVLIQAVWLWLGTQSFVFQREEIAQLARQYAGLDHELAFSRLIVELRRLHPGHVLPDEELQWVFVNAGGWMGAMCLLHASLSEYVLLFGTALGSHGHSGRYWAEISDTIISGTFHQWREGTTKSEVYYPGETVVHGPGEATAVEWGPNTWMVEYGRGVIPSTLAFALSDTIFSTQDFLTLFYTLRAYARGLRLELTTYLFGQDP

| Structure (SMILES) | Ki [1] [nM] | Ki [2] [nM] | Ratio Ki (Rattus norvegicus) | Ki (Mu-type opioid receptor) [nM] | Ki [3] [nM] | Ki [4] [nM] |
| --- | --- | --- | --- | --- | --- | --- |
| c1ccc(CCN2CCN(c3ccccn3)CC2)cc1 | 322 | 170 | 0.53 |  |  |  |
| CC(C)CN1CCC(C#N)(c2ccccc2)CC1 | 0.35 | 63 | 180 |  |  |  |
| c1ccc(CCN2CCCCC2)cc1 [1-PHENETHYLPIPERIDINE] | 30 | 138 | 5 |  |  |  |
| C=CCN1CCC(C#N)(c2ccccc2)CC1 | 2.2 | 662 | 300 | > 10000 | > 10000 | > 10000 |
| CN1CCC(C#N)(c2ccccc2)CC1 | 113 | 2140 | 19 | > 10000 | > 10000 | > 10000 |
| C=C(C)CN1CCC(C#N)(c2ccccc2)CC1 | 3.7 | 482 | 130 | > 10000 | > 10000 | 5000 |
| N#CC1(c2ccccc2)CCN(Cc2ccccc2)CC1 | 0.41 | 657 | 1600 | 5900 | > 10000 | > 10000 |
| N#CC1(c2ccccc2)CCN(CCCCc2ccccc2)CC1 | 49 | 1310 | 27 | 9800 | > 10000 | > 10000 |
| CCCN1CCC(C#N)(c2ccccc2)CC1 | 1.7 | 143 | 84 |  |  |  |
| N#CC1(c2ccccc2)CCN(CCc2ccccc2)CC1 | 3.3 | 118 | 36 |  |  |  |
| N#CC1(c2ccccc2)CCN(CCCc2ccccc2)CC1 | 0.38 | 46 | 120 |  |  |  |
